The structures appear in SMILES notation.

Assay [1] relates to Mus musculus. As to the kind of experiment: Compound was tested for antagonistic activity of opioid agonist induced antinociception by using U-50,488H as agonist, administered sc in mice. The assay is classed as functional. The method, boiled down: (§1)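 Mice received isothiocyanate 10 nmol icv 24 h before testing. Agonist ED50 was then found in the abdominal stretch assay: DPDPE and DSLET given icv, morphine and U50488 given sc. Result is the ED50 ratio, treated over untreated control mice, with significance testing.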

In assay [2] the test system is Mus musculus. Put plainly: Compound was tested for antagonistic activity of opioid agonist induced antinociception by using DSLET as agonist, administered icv in mice. The assay is classed as functional. The method, boiled down: as §1
The target of assay [3] is Delta-type opioid receptor (Rattus norvegicus) (UniProt P33533). As to the kind of experiment: Compound was evaluated for its effect on the [3H]DSLET binding towards Opioid receptor delta 2 at 0.25 nM concentration; activity expressed as Bmax.
Delta-type opioid receptor (Rattus norvegicus), sequence (P33533 whole entry): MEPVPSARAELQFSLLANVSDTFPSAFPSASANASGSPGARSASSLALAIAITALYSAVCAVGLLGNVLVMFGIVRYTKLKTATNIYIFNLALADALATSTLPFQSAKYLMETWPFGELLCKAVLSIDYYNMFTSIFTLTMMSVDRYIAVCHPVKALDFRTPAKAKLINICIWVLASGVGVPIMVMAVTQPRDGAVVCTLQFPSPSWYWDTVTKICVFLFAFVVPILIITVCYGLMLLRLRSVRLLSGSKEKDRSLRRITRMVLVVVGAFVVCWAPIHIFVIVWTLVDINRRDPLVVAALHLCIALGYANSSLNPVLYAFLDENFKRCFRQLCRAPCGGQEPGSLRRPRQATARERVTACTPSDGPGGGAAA
For assay [4] the target is unchanged. Put plainly: Compound was evaluated for its effect towards […] binding to Opioid receptor delta 1 at 0.25 nM concentration activity expressed as Bmax.
For assay [5], the species on record is Cavia porcellus. Put plainly: compound was evaluated for agonist activity in smooth muscle preparation of guinea pig ileum (GPI) at 1 uM concentration. The assay is classed as functional. As to conditions: Muscle tissue. In short, it runs like this: (§2)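 Ligand at 1 µM tested directly on guinea pig ileum longitudinal muscle or mouse vas deferens; percent inhibition of the preparation recorded. Mean ± SEM of 3 experiments.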

Assay [6] deals with T1, Delta-type opioid receptor (Rattus norvegicus, UniProt P33533). Put plainly: Compound was evaluated for its effect towards [3H]DSLET binding to Opioid receptor delta 2 at 0.25 nM concentration.
T1 sequence (P33533 whole entry): as above
In assay [7] the target is Kappa-type opioid receptor (UniProt P41145). As to the kind of experiment: Prewash IC50 ratio obtained by dividing the IC50 of the ethylketazocine in presence of the antagonist by the IC50 of the agonist alone in the same tissue preparation against opioid receptor kappa in guinea pig ileum. The assay is classed as functional, tissue-based. The method, boiled down: (§3)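 Guinea pig ileum longitudinal muscle (morphine, ethylketazocine) or mouse vas deferens (DADLE). Tissue was exposed to antagonist at 100 nM, or 1 nM for one isomer, for 30 min before agonist concentration-response. Prewash ratio is agonist IC50 with antagonist over IC50 alone in the same tissue. Where the shift was significant, tissue was washed extensively and IC50 redetermined; postwash ratio is over control IC50. Mean ± SEM.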
Kappa-type opioid receptor, sequence (P41145 whole entry): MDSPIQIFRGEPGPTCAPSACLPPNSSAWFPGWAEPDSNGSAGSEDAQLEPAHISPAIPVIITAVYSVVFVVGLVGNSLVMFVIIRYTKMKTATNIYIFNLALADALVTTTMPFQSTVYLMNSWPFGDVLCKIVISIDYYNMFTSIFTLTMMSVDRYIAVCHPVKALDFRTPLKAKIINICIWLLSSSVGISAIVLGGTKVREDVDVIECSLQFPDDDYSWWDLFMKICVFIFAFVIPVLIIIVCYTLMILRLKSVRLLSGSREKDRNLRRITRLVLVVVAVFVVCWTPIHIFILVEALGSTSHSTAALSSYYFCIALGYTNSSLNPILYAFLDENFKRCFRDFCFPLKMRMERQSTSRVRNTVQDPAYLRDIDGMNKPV

The test system of assay [8] is Mus musculus. As to the kind of experiment: Compound was tested for antagonistic activity of opioid agonist induced antinociception by using morphine as agonist, administered sc in mice. The assay is classed as functional. In short, it runs like this: as §1
A short description of assay [9]: Prewash IC50 ratio obtained by dividing the IC50 of the DADLE in presence of the antagonist by the IC50 of the agonist alone in the same tissue preparation against delta receptor in mouse vas deferens. The assay is classed as functional. The method, boiled down: as §3
The subject of assay [10] is Mus musculus. Put plainly: Compound was tested for antagonistic activity of opioid agonist induced antinociception by using DPDPE as agonist, administered icv in mice. The assay is classed as functional. The method, boiled down:
as §1

Assay [11] deals with T1, Delta-type opioid receptor. As to the kind of experiment: Compound was evaluated for its effect towards [3H]DPDPE binding to Opioid receptor delta 1 at 0.25 nM concentration expressed as dissociation constant.
The species entered for assay [12] is Mus musculus. As to the kind of experiment: compound was evaluated for agonist activity in smooth muscle preparation of mouse vas deferens (MVD) at 1 uM concentration. The assay is classed as functional. As to conditions: Muscle tissue. The method, boiled down:
as §2

Assay [13] concerns the target Delta-type opioid receptor (Rattus norvegicus) (UniProt P33533). As to the kind of experiment: Compound was evaluated for its effect on the [3H]DSLET binding towards Opioid receptor delta 2 at 4 nM concentration; activity expressed as Bmax.
Assay [14] deals with Mu-type opioid receptor (UniProt P35372). As to the kind of experiment: Prewash IC50 ratio obtained by dividing the IC50 of the morphine in presence of the antagonist by the IC50 of the agonist alone in the same tissue preparation against opioid receptor mu in guinea pig ileum. The assay is classed as functional, tissue-based. In short, it runs like this: as §3
Mu-type opioid receptor, sequence (P35372 whole entry): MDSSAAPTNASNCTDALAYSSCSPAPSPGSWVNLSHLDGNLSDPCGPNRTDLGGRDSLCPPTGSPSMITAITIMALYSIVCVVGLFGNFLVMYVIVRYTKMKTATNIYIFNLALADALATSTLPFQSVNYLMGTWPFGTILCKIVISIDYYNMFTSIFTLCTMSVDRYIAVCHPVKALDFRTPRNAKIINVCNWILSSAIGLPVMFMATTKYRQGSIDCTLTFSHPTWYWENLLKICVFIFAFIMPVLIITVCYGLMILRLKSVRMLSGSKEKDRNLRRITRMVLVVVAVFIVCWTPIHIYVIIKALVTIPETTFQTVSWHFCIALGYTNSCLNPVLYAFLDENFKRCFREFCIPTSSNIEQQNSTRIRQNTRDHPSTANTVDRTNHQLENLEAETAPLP
Assay [15] has the same target. Put plainly: Post wash IC50 ratio obtained by dividing the IC50 of the morphine in presence of the antagonist by the IC50 of the agonist alone in the same tissue preparation against opioid receptor mu in guinea pig ileum. The assay is classed as functional, tissue-based. The method, boiled down: as §3
Assay [16] in a line: Post wash IC50 ratio obtained by dividing the IC50 of the DADLE in presence of the antagonist by the IC50 of the agonist alone in the same tissue preparation against delta receptor in mouse vas deferens. The assay is classed as functional. In short, it runs like this:
as §3

One may read the inhibition as the change of the read-out against control, counted positive when it falls. Broadly, the Kd is the constant that tells how readily two partners part at equilibrium. Lower therefore signals a tighter complex. With `Oc1ccc2c3c1OC1c4[nH]c5c(N=C=S)cccc5c4CC4(O)C(C2)N(CC2CC2)CCC314` (stereo unspecified), the ED50 ratio in assay [1] came to 0.8; in assay [2] it was 3; in assay [8], 2; in [10], 3.7. Moreover, the Bmax (fM (mg of protein)-1) in [3] came out at 208; in assay [4], 5.6; in [13] it was 361. Further, the inhibition at 1 µM in [5] was determined as 5.9%; in [12], 31.8%. Besides, the figures for the Kd in assay [6] and in assay [11] were 15.7 nM and 2.3 nM, respectively. In addition, the Ratio came out at 0.81 in assay [7]; 7.99 in assay [9]; 15 in assay [14]; 53 in assay [15]; 16.1 in assay [16].

Turning to `Oc1ccc2c3c1OC1c4[nH]c5cccc(N=C=S)c5c4CC4(O)C(C2)N(CC2CC2)CCC314` (stereo unspecified), the ED50 ratio stood at 1.6 in assay [1], 1.6 in assay [2], 1.2 in [8] and 2.6 in assay [10]. Also, the inhibition at 1 µM worked out at 1% in assay [5] and 24.4% in assay [12]. The Ratio in assay [7] is 0.51; in [9], 4.59; in [14] it was 0.77; in assay [16] it was 3.71.

Turning to `Oc1ccc2c3c1OC1c4[nH]c5ccc(N=C=S)cc5c4CC4(O)C(C2)N(CC2CC2)CCC314` (stereo unspecified), the ED50 ratio is recorded as 3.2 in [1], 52.1 in assay [2], 1.3 in assay [8] and 0.6 in assay [10]. In addition, the inhibition at 1 µM in assay [5] is -2.4%; in assay [12] it was 18.8%. The Ratio was found to be 0.93 in assay [7], 6.68 in assay [9], 0.9 in assay [14] and 7.71 in assay [16].

For `Oc1ccc2c3c1OC1c4[nH]c5cc(N=C=S)ccc5c4CC4(O)C(C2)N(CC2CC2)CCC314` (stereo unspecified), the ED50 ratio is 0.9 in assay [1], 6.8 in assay [2], 1.4 in [8] and 9.2 in assay [10]. In addition, the inhibition at 1 µM turned out to be 12.4% in assay [5] and 0% in assay [12]. Also, the Ratio came out at 1.04 in [7], 155 in assay [9], 1.44 in [14] and 185 in assay [16].
